The text below walks through data of ChEMBL document CHEMBL6134793, “Synthesis and structure-activity study of the antimicrobial lipopeptide brevibacillin” (RSC Med Chem, 2024).

≈ marks a conversion by molar mass, not a printed value. Calls of active or inactive are those of the source. The rule behind the calls is not given here.

The test system of data set [1] is Pseudomonas aeruginosa. The experiment in a line: Antimicrobial activity against Pseudomonas aeruginosa ATCC […] assessed as growth inhibition by microdilution assay. It counts as functional. Summed up: (§1)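 Twofold serial microdilution of peptide (stocks 2 mg mL−1, diluted to 512 μg mL−1 in water with 10% DMSO) in strain medium, about 1 × 10^4 cfu per well. Media: TSB 20 h 37 °C (S. aureus, L. monocytogenes, B. subtilis, E. faecalis); LB 20 h 37 °C (P. aeruginosa, S. enterica, E. coli); Brucella 48 h 37 °C (C. coli). A595 read; MIC = lowest concentration with no visible growth; triplicate.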

The subject of data set [2] is Enterococcus faecalis. Briefly: Antimicrobial activity against Enterococcus faecalis ATCC 29212 assessed as growth inhibition by microdilution assay. It counts as functional. In a few lines: as §1
Data set [3] concerns Clostridium perfringens. The experiment in a line: Antimicrobial activity against Clostridium perfringens ATCC 3628 assessed as growth inhibition by microdilution assay. In kind it is functional. In a few lines:
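Broth microdilution: twofold serial peptide dilutions in reinforced clostridial medium (RCM), seeded with about 1 × 10^4 cfu per well, incubated 20 h at 37 °C. Working solution 512 μg mL−1 made from a 2 mg mL−1 stock in water with 10% DMSO. Growth read as absorbance at 595 nm. MIC taken as the lowest concentration giving complete inhibition of visible growth; run in triplicate.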

Data set [4] has as its system Listeria monocytogenes. Briefly: Antimicrobial activity against Listeria monocytogenes ATCC 19111 assessed as growth inhibition by microdilution assay. In kind it is functional. In a few lines:
as §1

Data set [5] is described as follows: Cytotoxicity against human Caco-2 cells assessed as inhibition of cell viability incubated for 48 hrs by Cell Titer GLO assay. It counts as toxicity, cell-based. Summed up:
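Caco-2 cells in DMEM with 10% FCS, seeded 25 000 per well, adhered overnight, then given peptide at 2–256 μg mL−1 in complete medium for 48 h at 37 °C, 5% CO2. Controls: cisplatin 125 μM; 0.1% DMSO medium. Viability by ATP luminescence (CellTiter-Glo) versus untreated cells; IC50 from dose–response; mean ± SEM of at least three independent experiments.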

Data set [6] deals with Pseudomonas aeruginosa. The experiment in a line: Antimicrobial activity against Pseudomonas aeruginosa ATCC […] assessed as growth inhibition at 128 ug/ml by radial diffusion assay. In kind it is functional, organism-based. As to conditions: dose 128.0 µg/ml. Summed up:
(§2)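 Agar well diffusion. Overnight cultures inoculated at 1% into 0.75% soft agar (TSB for S. aureus, LB for P. aeruginosa). Each well received 80 μL of peptide at 128 μg mL−1 in water with 10% DMSO; 10% DMSO served as negative control. Inhibition zone diameter scored after strain-specific incubation.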

For data set [7], the system named is Staphylococcus aureus. Briefly: Antimicrobial activity against Staphylococcus aureus ATCC 6538 assessed as growth inhibition at 128 ug/ml by radial diffusion assay. It counts as functional, organism-based. The conditions noted are these: dose 128.0 µg/ml. Summed up:
as §2

In data set [8] the test system is Escherichia coli. Briefly: Antimicrobial activity against Escherichia coli ATCC 25922 assessed as growth inhibition by microdilution assay. In kind it is functional. In a few lines: as §1
A short description of data set [9]: Hemolytic activity in human erythrocytes at 128 ug/ml measured after 1 hr by absorbance based assay relative to control. In kind it is toxicity, cell-based, Erythrocyte. As to conditions: at 128 µg/mL, read-out: Activity. Summed up: (§3)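 Washed human donor erythrocytes at 1% hematocrit in PBS pH 7.4 exposed to twofold peptide dilutions (final 2–256 μg mL−1, up to 1% DMSO) for 1 h at 37 °C. After centrifugation, supernatant A405 read. % hemolysis relative to PBS (0%) and 1% Triton X-100 (100%). Triplicate; mean ± SEM.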

The nature of data set [10]: Antimicrobial activity against Salmonella enterica serovar Newport ATCC 6962 assessed as growth inhibition by microdilution assay. In kind it is functional, Salmonella enterica subsp. enterica serovar Newport. Summed up:
as §1

For data set [11], the system named is Bacillus subtilis. The experiment in a line: Antimicrobial activity against Bacillus subtilis ATCC 23957 assessed as growth inhibition by microdilution assay. It counts as functional. In a few lines:
as §1

Data set [12] deals with Staphylococcus aureus. The experiment in a line: Antimicrobial activity against Staphylococcus aureus ATCC 6538 assessed as growth inhibition by microdilution assay. In kind it is functional. In a few lines: as §1
The test system of data set [13] is Campylobacter coli. The experiment in a line: Antimicrobial activity against Campylobacter coli ATCC 33559 assessed as growth inhibition by microdilution assay. It counts as functional. Summed up: as §1
Data set [14] is described as follows: Hemolytic activity in human erythrocytes at 256 ug/ml measured after 1 hr by absorbance based assay relative to control. It counts as toxicity, cell-based, Erythrocyte. As to conditions: at 256 µg/mL, read-out: Activity. In a few lines:
as §3

The test system of data set [15] is Staphylococcus aureus. The experiment in a line: Antimicrobial activity against Staphylococcus aureus ATCC 6538 assessed as diameter of growth inhibition at 128 ug/ml by radial diffusion assay. In kind it is functional. The conditions noted are these: dose 128 µg/ml. Summed up:
as §2

Data set [16] deals with Pseudomonas aeruginosa. Briefly: Antimicrobial activity against Pseudomonas aeruginosa ATCC […] assessed as diameter of growth inhibition at 128 ug/ml by radial diffusion assay. It counts as functional. As to conditions: dose 128 µg/ml. Summed up:
as §2

Consider `CC[C@@H](NC(=O)[C@@H](O)[C@@H](C)CC)C(=O)N[C@@H](CC(C)C)C(=O)N[C@H](CCCN)C(=O)N[C@H](C(=O)N[C@H](C(=O)N[C@H](C(=O)N[C@H](CCCCN)C(=O)N[C@H](C(=O)N[C@H](C(=O)N[C@@H](CCCCN)C(=O)N[C@H](Cc1ccc(O)cc1)C(=O)N[C@@H](CC(C)C)C(=O)N[C@H](CO)C(C)C)C(C)C)C(C)C)C(C)C)C(C)C)C(C)C`, for which the MIC was 2 µg/mL in [1]; greater than 128 µg/mL in data set [2]; 8 µg/mL in data set [3]; 4 µg/mL in [4]; 64 µg/mL in data set [8]; greater than 128 µg/mL in [10]. In addition, the minimum inhibitory concentration (MIC) was found to be 4 µg/mL in data set [11], 2 µg/mL in [12] and 16 µg/mL in [13]. In addition, the IC50 at 48 h in [5] is 32.4 µg/mL (≈ 20.8 µM). Besides, the “growth inhibition (qualitative call)” value in data set [6] and in [7] was “Not active; Exhibited Small Decrease In Activity” each time. Also, in data set [9], the hemolysis at 1 h, 128 ug/ml came to 1.2%. For the same compound, the hemolysis at 1 h, 256 ug/ml in data set [14] turned out to be 4.2%.

`CC[C@H](NC(=O)[C@@H](O)[C@@H](C)CC)C(=O)N[C@@H](CC(C)C)C(=O)N[C@H](CCCN)C(=O)N[C@H](C(=O)N[C@H](C(=O)N[C@H](C(=O)N[C@H](CCCCN)C(=O)N[C@H](C(=O)N[C@H](C(=O)N[C@@H](CCCCN)C(=O)N[C@H](Cc1ccc(O)cc1)C(=O)N[C@@H](CC(C)C)C(=O)N[C@H](C(N)=O)C(C)C)C(C)C)C(C)C)C(C)C)[C@@H](C)CC)[C@@H](C)CC`: the MIC in data set [1] was 2 µg/mL; in [2], 64 µg/mL; in data set [3] it was 8 µg/mL; in data set [4], 2 µg/mL; in data set [8], greater than 128 µg/mL; in data set [10], greater than 128 µg/mL. In addition, the MIC was determined as 2 µg/mL in data set [11], 2 µg/mL in data set [12] and 16 µg/mL in [13]. Moreover, the Activity in [15] and in data set [16] was 7 mm in each case. Besides, the IC50 at 48 h in data set [5] stood at 11.3 µg/mL (≈ 7.07 µM). Also, the hemolysis at 1 h, 128 ug/ml in data set [9] was determined as 23.3%. For the same compound, the hemolysis at 1 h, 256 ug/ml in data set [14] stood at 38.2%.

For the compound `CC[C@H](NC(=O)[C@@H](NC(C)=O)[C@@H](C)CC)C(=O)N[C@@H](CC(C)C)C(=O)N[C@H](CCCN)C(=O)N[C@H](C(=O)N[C@H](C(=O)N[C@H](C(=O)N[C@H](CCCCN)C(=O)N[C@H](C(=O)N[C@H](C(=O)N[C@@H](CCCCN)C(=O)N[C@H](Cc1ccc(O)cc1)C(=O)N[C@@H](CC(C)C)C(=O)N[C@H](C(N)=O)C(C)C)C(C)C)C(C)C)C(C)C)[C@@H](C)CC)[C@@H](C)CC`, the MIC in data set [1], in [2], in data set [3], in data set [4], in data set [8] and in data set [10] was greater than 128 µg/mL throughout. Moreover, the MIC in data set [11], in data set [12] and in data set [13] was greater than 128 µg/mL each time. Besides, the IC50 at 48 h in data set [5] was 14.9 µg/mL (≈ 9.08 µM). For the same compound, the “growth inhibition (qualitative call)” value in [6] and in [7] was “inactive” each time. Moreover, the hemolysis at 1 h, 128 ug/ml in [9] amounted to 23.3%. Further, the hemolysis at 1 h, 256 ug/ml in data set [14] was 38.2%.
